# According to ChEMBL document CHEMBL4382219, “Synthesis and Biological Evaluation of Cajaninstilbene Acid and Amorfrutins A and B as Inhibitors of the Pseudomonas aeruginosa Quorum Sensing System” (J Nat Prod, 2018):
# The source made the active and inactive calls. The calls are words filed in the database; no cut-off is given here.
# Key:
# Pseudomonas aeruginosa [1] = test: Anti-biofilm activity against Pseudomonas aeruginosa PAO1 at 50 uM after 24 hrs by crystal violet staining based assay relative to control; format: functional
# Outline: (§1)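 PAO1 grown overnight in LB, then diluted in ABTGC medium (B-medium with 0.1% MgCl₂, 0.1% CaCl₂, 0.1% FeCl₃, plus 10% A10, 0.2% glucose, 0.2% casamino acids) and mixed with compound. Static 24 h at 37 °C. Wells PBS-washed, MeOH-fixed 20 min, stained 20 min with 0.1% w/v crystal violet, then dissolved in 33% AcOH.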
# [2] = biological target: 3-(3-hydroxydecanoyloxy)decanoate synthase (Pseudomonas aeruginosa (strain ATCC 15692 / PAO1 / 1C / PRS 101 / LMG12228)) (UniProt Q51559); test: Inhibition of RhlA quorum sensing system in Pseudomonas aeruginosa PAO1 harboring mini-ctx-RhlA-lacZ at 2.5 to 20 uM after 6 hrs by beta-galactosidase reporter gene assay
# [3] = biological target: Elastase (Pseudomonas aeruginosa (strain ATCC 15692 / PAO1 / 1C / PRS 101 / LMG12228)) (UniProt P14756); test: Inhibition of lasB quorum sensing system in Pseudomonas aeruginosa PAO1 harboring mini-ctx-lasB-lacZ after 6 hrs by beta-galactosidase reporter gene assay
# [4] = biological target: 3-(3-hydroxydecanoyloxy)decanoate synthase (Pseudomonas aeruginosa (strain ATCC 15692 / PAO1 / 1C / PRS 101 / LMG12228)) (UniProt Q51559); test: Inhibition of RhlA quorum sensing system in Pseudomonas aeruginosa PAO1 assessed as reduction in rhamnolipid production at 10 to 50 uM after 20 hrs
# Outline: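 Rhamnolipid by orcinol method: overnight PAO1 diluted in phosphate minimal medium with 0.6% glycerol, 5 mL cultures shaken at 37 °C for 20 h with compound at various concentrations; DMSO control. Cultures centrifuged 12000g, 4 °C, 5 min; orcinol reaction at 80 °C for 30 min. A421 divided by final OD600.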
# Pseudomonas aeruginosa [5] = test: Anti-biofilm activity against Pseudomonas aeruginosa PAO1 at 1 to 50 uM after 24 hrs by crystal violet staining based assay relative to control; format: functional; outline: as §1
# [6] = biological target: Elastase (Pseudomonas aeruginosa (strain ATCC 15692 / PAO1 / 1C / PRS 101 / LMG12228)) (UniProt P14756); test: Inhibition of lasB quorum sensing system in Pseudomonas aeruginosa PAO1 harboring mini-ctx-lasB-lacZ at 50 uM in presence of ODdHL by beta-galactosidase reporter gene assay
# Outline: (§2)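 Competition: overnight lasB-lacZ or pqsA-lacZ reporter cultures diluted in ABTGC medium to OD600 0.01. Compound at 50 μM added with ODdHL (lasB) or PQS (pqsA) at final 50, 20, 10 or 0 μM. β-galactosidase measured when OD600 reached 1.0. DMSO control; triplicate.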
# Pseudomonas aeruginosa [7] = test: Anti-biofilm activity against Pseudomonas aeruginosa PAO1 after 24 hrs by crystal violet staining based assay; format: functional, organism-based; outline: as §1
# Pseudomonas aeruginosa [8] = test: Toxicity in Pseudomonas aeruginosa PAO1 assessed as growth inhibition at 1 to 50 uM after 2 to 16 hrs; format: organism-based; conditions: in vivo
# [9] = biological target: T1, Anthranilate--CoA ligase (Pseudomonas aeruginosa (strain ATCC 15692 / DSM 22644 / CIP 104116 /JCM 14847 / LMG 12228 / 1C / PRS 101 / PAO1)) (UniProt Q9I4X3); test: Inhibition of pqsA quorum sensing system in Pseudomonas aeruginosa PAO1 harboring mini-ctx-pqsA-lacZ at 50 uM in presence of PQS by beta-galactosidase reporter gene assay; outline: as §2
# T1 sequence (whole entry): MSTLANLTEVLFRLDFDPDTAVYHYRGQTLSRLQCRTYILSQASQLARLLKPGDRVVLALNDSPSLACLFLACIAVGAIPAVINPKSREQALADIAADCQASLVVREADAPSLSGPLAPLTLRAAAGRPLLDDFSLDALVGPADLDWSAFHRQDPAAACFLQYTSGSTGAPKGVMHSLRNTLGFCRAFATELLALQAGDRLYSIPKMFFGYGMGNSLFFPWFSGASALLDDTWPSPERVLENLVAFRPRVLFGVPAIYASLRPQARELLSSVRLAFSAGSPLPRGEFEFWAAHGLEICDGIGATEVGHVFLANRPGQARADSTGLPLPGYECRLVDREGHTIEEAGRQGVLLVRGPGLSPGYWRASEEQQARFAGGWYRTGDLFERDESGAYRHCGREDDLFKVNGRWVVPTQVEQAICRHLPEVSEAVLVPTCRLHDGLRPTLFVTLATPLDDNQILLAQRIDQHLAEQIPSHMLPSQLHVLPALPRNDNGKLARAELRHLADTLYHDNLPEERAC
# [10] = biological target: 3-(3-hydroxydecanoyloxy)decanoate synthase (Pseudomonas aeruginosa (strain ATCC 15692 / PAO1 / 1C / PRS 101 / LMG12228)) (UniProt Q51559); test: Inhibition of RhlA quorum sensing system in Pseudomonas aeruginosa PAO1 harboring mini-ctx-RhlA-lacZ at 50 uM after 6 hrs by beta-galactosidase reporter gene assay
# Pseudomonas aeruginosa [11] = test: Toxicity in Pseudomonas aeruginosa PAO1 harboring mini-ctx-lacZ assessed as effect on beta-galactosidase activity at 2.5 to 50 uM beta-galactosidase reporter gene assay; format: organism-based; conditions: in vivo
# [12] = biological target: T1, Anthranilate--CoA ligase (Pseudomonas aeruginosa (strain ATCC 15692 / DSM 22644 / CIP 104116 /JCM 14847 / LMG 12228 / 1C / PRS 101 / PAO1)); test: Inhibition of pqsA quorum sensing system in Pseudomonas aeruginosa PAO1 harboring mini-ctx-pqsA-lacZ after 24 hrs by beta-galactosidase reporter gene assay
# [13] = biological target: Elastase (Pseudomonas aeruginosa (strain ATCC 15692 / PAO1 / 1C / PRS 101 / LMG12228)) (UniProt P14756); test: Inhibition of lasB quorum sensing system in Pseudomonas aeruginosa PAO1 assessed as reduction in elastase release at 10 uM after 24 hrs relative to control
# Outline: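 Elastase: overnight wild-type PAO1 diluted in ABTGC medium to OD600 0.01 and grown 24 h at 37 °C with shaking at 200 rpm. Supernatant elastase measured by a fluorogenic elastase kit. PAO1ΔlasIΔrhlI served as blank; DMSO as control.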
# [14] = biological target: T1, Anthranilate--CoA ligase (Pseudomonas aeruginosa (strain ATCC 15692 / DSM 22644 / CIP 104116 /JCM 14847 / LMG 12228 / 1C / PRS 101 / PAO1)); test: Inhibition of pqsA quorum sensing system in Pseudomonas aeruginosa PAO1 assessed as reduction in pyocyanin release at 10 uM after 20 hrs relative to control
# Outline: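 Pyocyanin: overnight PAO1 diluted in LB to OD600 0.01; 20 mL cultures shaken at 37 °C for 20 h. Centrifuged at 1500g for 10 min; supernatant absorbance read at 695 nm. PAO1ΔlasIΔrhlI served as blank; DMSO as control.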
# Elastase (Pseudomonas aeruginosa (strain ATCC 15692 / PAO1 / 1C / PRS 101 / LMG12228)), sequence (P14756 198-498 limits assumed): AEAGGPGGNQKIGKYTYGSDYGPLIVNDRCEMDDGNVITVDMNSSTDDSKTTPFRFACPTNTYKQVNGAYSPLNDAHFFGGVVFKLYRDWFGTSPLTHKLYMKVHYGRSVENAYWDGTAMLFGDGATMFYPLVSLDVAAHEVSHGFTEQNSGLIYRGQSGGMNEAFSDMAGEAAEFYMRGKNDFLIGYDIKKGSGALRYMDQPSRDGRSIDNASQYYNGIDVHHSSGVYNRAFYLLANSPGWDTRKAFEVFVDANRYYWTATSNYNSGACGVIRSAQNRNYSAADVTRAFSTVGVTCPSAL
Structure (SMILES),Activity (Pseudomonas aeruginosa [1]),also measured
COc1cc(CCc2ccccc2)c(C=O)c(O)c1C/C=C(\C)CCC=C(C)C,53.1%,
COc1cc(CCc2ccccc2)c(C=O)c(OC(C)=O)c1CC=C(C)C,-32.1%,
COc1cc(CCc2ccccc2)c(C=O)c(OC(C)=O)c1C/C=C(\C)CCC=C(C)C,24.7%,
COc1cc(CCc2ccccc2)c(C(=O)O)c(O)c1CC=C(C)C [AMORFRUTIN A],-31.3%,
COc1cc(/C=C/c2ccccc2)c(C=O)c(OC(C)=O)c1CC=C(C)C,-12.5%,
COc1cc(/C=C/c2ccccc2)c(C=O)c(OCC=C(C)C)c1,-14.3%,
COc1cc(/C=C/c2ccccc2)c(C=O)c(O)c1CC=C(C)C,42.4%,
COc1cc(CCc2ccccc2)c(C(=O)O)c(O)c1C/C=C(\C)CCC=C(C)C,50.3%,inhibition [2]: inactive; inhibition [3]: Dose-dependent effect; inhibition [4]: inactive; Activity (Pseudomonas aeruginosa [5]): 20 - 50%; inhibition [6]: inactive; Activity (Pseudomonas aeruginosa [7]): Dose-dependent effect; growth inhibition (GI) (Pseudomonas aeruginosa [8]): Non-Toxic; inhibition [9]: inactive; inhibition [10]: Active; Activity (Pseudomonas aeruginosa [11]): Non-Toxic; inhibition [12]: Dose-dependent effect; inhibition [13]: 50%; inhibition [14]: 50%
COc1cc(CCc2ccccc2)c(C(=O)O)c(OC(C)=O)c1CC=C(C)C,36.9%,
COc1cc(CCc2ccccc2)c(C=O)c(O)c1CC=C(C)C,26.9%,
COc1cc(CCc2ccccc2)c(C(=O)O)c(OC(C)=O)c1C/C=C(\C)CCC=C(C)C,-32.9%,
COc1cc(/C=C/c2ccccc2)c(C(=O)O)c(OC(C)=O)c1CC=C(C)C,-24.4%,
COc1cc(/C=C/c2ccccc2)c(C(=O)O)c(O)c1CC=C(C)C,-41%,
